In ChEMBL document CHEMBL2029235, “Bio-inspired synthesis and biological evaluation of a colchicine-related compound library” (Bioorg Med Chem Lett, 2012):

Experiments:
HT-29 [1] = experiment: Cytotoxicity against human HT-29 cells after 96 hrs by MTT assay; type: functional, cell-based; conditions: HT-29, 96 h
In short: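 HT-29 cells in RPMI-1640 with 10% newborn calf serum, 37 °C, 5% CO2. Seeded at 5 × 10^3 cells/well and grown 24 h, then given fresh medium with graded compound concentrations for 96 h. MTT (5 mg/mL stock) added for 1–2 h at 37 °C. Formazan dissolved in DMSO and read at 570 nm; viability taken as absorbance fraction of untreated wells. Run in triplicate, mean ± SD.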

HT-29 [2] = experiment: Cytotoxicity against human HT-29 cells

| SMILES | IC50 (HT-29 [1]) [µM] | IC50 (HT-29 [2]) [µM] |
| --- | --- | --- |
| COc1cc2c3c(c1O)-c1c(cc(OC)c(OC)c1OC)CC[C@@H]3N(C)CC2=O | 22.5 |  |
| COc1cc2c(cc1O)[C@H](CCc1cc(OC)c(OC)c(OC)c1)N(C(=O)C(F)(F)F)CC2 | > 50 |  |
| COc1cc2c3c(c1O)-c1c(cc(OC)c(OC)c1OC)CC[C@@H]3N(S(C)(=O)=O)CC2 | 7.95 |  |
| COc1cc2c3c(c1O)-c1c(cc(OC)c(OC)c1OC)CC[C@@H]3N(S(=O)(=O)C(F)(F)F)CC2 | 10.4 |  |
| COc1cc2c3c(c1O)-c1c(cc(OC)c(OC)c1OC)CC[C@@H]3N(C(C)=O)CC2 | 13.3 |  |
| COc1cc2c3c(c1O)-c1c(cc(OC)c(OC)c1OC)CC[C@@H]3N(C(=O)C(F)(F)F)CC2 | 6.45 |  |
| COC1=C[C@@]23CCN(S(C)(=O)=O)[C@@H](CCc4cc(OC)c(OC)c(OC)c42)C3=CC1=O | > 50 |  |
| COC1=C[C@@]23CCN(S(=O)(=O)C(F)(F)F)[C@@H](CCc4cc(OC)c(OC)c(OC)c42)C3=CC1=O | 15.7 |  |
| COC1=C[C@@]23CCN(S(=O)(=O)c4ccc(C)cc4)[C@@H](CCc4cc(OC)c(OC)c(OC)c42)C3=CC1=O | 42.7 |  |
| COC1=C[C@@]23CCN(C(C)=O)[C@@H](CCc4cc(OC)c(OC)c(OC)c42)C3=CC1=O | 37.8 |  |
| COC1=C[C@@]23CCN(C(=O)C(F)(F)F)[C@@H](CCc4cc(OC)c(OC)c(OC)c42)C3=CC1=O | > 50 |  |
| COc1cc2c(cc1O)[C@@H]1CCc3cc(OC)c(OC)c(OC)c3[C@H]2CN1S(C)(=O)=O | 11.6 |  |
| COc1cc2c(cc1O)[C@@H]1CCc3cc(OC)c(OC)c(OC)c3[C@H]2CN1S(=O)(=O)c1ccc(C)cc1 | 10.8 |  |
| COc1cc2c(cc1O)[C@@H]1CCc3cc(OC)c(OC)c(OC)c3[C@H]2CN1C(C)=O | > 50 |  |
| COc1cc2c(cc1O)[C@@H]1CCc3cc(OC)c(OC)c(OC)c3[C@H]2CN1C(=O)C(F)(F)F | 27.8 |  |
| COc1cc2c(cc1OC(C)=O)[C@@H]1CCc3cc(OC)c(OC)c(OC)c3[C@H]2CN1C(=O)C(F)(F)F | 40.8 |  |
| COc1cc2c(c(OC)c1OC)[C@H]1CN(S(=O)(=O)c3ccc(C)cc3)[C@@H](CC2)C2=CC(=O)C(=O)C=C21 | 6.6 |  |
| COc1cc2c(cc1O)[C@H]1CCc3cc(OC)c(OC)c(OC)c3[C@@H](C2)N1Cc1ccccc1 | 9.1 |  |
| COc1cc2c(cc1OC(C)=O)[C@H]1CCc3cc(OC)c(OC)c(OC)c3[C@@H](C2)N1Cc1ccccc1 | 21.7 |  |
| COc1cc2c(cc1OC)[C@H]1CCc3cc(OC)c(OC)c(OC)c3[C@@H](C2)N1C | > 50 |  |
| COc1cc2c(cc1O)[C@H]1CCc3cc(OC)c(OC)c(OC)c3[C@@H](C2)N1C | > 50 |  |
| COc1cc2c(cc1OC(C)=O)[C@H]1CCc3cc(OC)c(OC)c(OC)c3[C@@H](C2)N1C | 43.5 |  |

| SMILES | IC50 (HT-29 [1]) [µM] | IC50 (HT-29 [2]) [µM] |
| --- | --- | --- |
| COC1=CC2(C=C(OC)C1=O)CC[C@H]1c3c(cc(OC)c(O)c32)CCN1S(=O)(=O)C(F)(F)F | 46.5 |  |
| COC1=CC2(C=C(OC)C1=O)CC[C@H]1c3c(cc(OC)c(O)c32)CCN1C(C)=O | 45.9 |  |
| COC1=CC2(C=C(OC)C1=O)CC[C@H]1c3c(cc(OC)c(O)c32)CCN1C | > 50 |  |
| COc1cc2c3c(c1O)-c1c(cc(OC)c(OC)c1OC)CC[C@@H]3N(S(=O)(=O)C(F)(F)F)CC2=O | 1.16 |  |
| COc1cc2c(c(OC)c1OC)-c1c(OC(C)=O)c(OC)cc3c1[C@H](CC2)N(C)CC3=O | 27.2 |  |
| COc1cc2c(c(OC)c1OC)-c1c(OC(=O)Oc3ccccc3)c(OC)cc3c1[C@H](CC2)N(C)CC3=O | 30.8 |  |
| COc1cc2c3c(c1O)-c1c(cc(OC)c(OC)c1OC)CC[C@@H]3N(S(C)(=O)=O)C(O)C2=O (some centres undefined) | > 50 |  |
| COc1cc2c3c(c1O)-c1c(cc(OC)c(OC)c1OC)CC[C@@H]3N(C(=O)C(F)(F)F)C=C2 | 0.684 |  |
| COc1cc2c(c(OC)c1OC)-c1c(OC(C)=O)c(OC)cc3c1[C@H](CC2)N(C(=O)C(F)(F)F)C=C3 | 1.25 |  |
| COc1cc2c(c(OC)c1OC)-c1c(OS(=O)(=O)C(F)(F)F)c(OC)cc3c1C(=CC2)N(S(=O)(=O)C(F)(F)F)C=C3 | 10.1 |  |
| COc1cc2ccnc3c2c(c1O)-c1c(cc(OC)c(OC)c1OC)CC3 | 0.179 |  |
| COc1cc2c(c(OC)c1OC)-c1c(OC(C)=O)c(OC)cc3ccnc(c13)CC2 | 0.189 |  |
| COc1cc2c(c(OC)c1OC)-c1c(OC(=O)C3CCCCC3)c(OC)cc3ccnc(c13)CC2 | 0.99 |  |
| COc1cc2c(c(OC)c1OC)-c1c(OC(=O)c3ccccc3)c(OC)cc3ccnc(c13)CC2 | 2.56 |  |
| COC(=O)Oc1c(OC)cc2ccnc3c2c1-c1c(cc(OC)c(OC)c1OC)CC3 | 0.182 |  |
| COc1cc2c(c(OC)c1OC)-c1c(OC(=O)OCC(Cl)(Cl)Cl)c(OC)cc3ccnc(c13)CC2 | 0.229 |  |
| COc1cc2c(c(OC)c1OC)-c1c(OC(=O)Oc3ccccc3)c(OC)cc3ccnc(c13)CC2 | 0.132 |  |
| COc1cc2c(c(OC)c1OC)-c1c(OC(=S)n3ccnc3)c(OC)cc3ccnc(c13)CC2 | 0.293 |  |
| COc1cc2c(c(OC)c1OC)-c1c(OS(C)(=O)=O)c(OC)cc3ccnc(c13)CC2 | 24.4 |  |
| COc1cc2c(c(OC)c1OC)-c1c(OS(=O)(=O)C(F)(F)F)c(OC)cc3ccnc(c13)CC2 | 24.6 |  |
| COC1=CC2=C3c4c(c(OC)cc5ccnc(c45)CC2)O[C@]3(OC)C1=O | 23.9 |  |
| COc1cc2c(c(OC)c1OC)-c1ccc(OC)c(=O)cc1[C@@H](NC(C)=O)CC2 [COLCHICINE] |  | 0.008 |
